The text below walks through data of ChEMBL document CHEMBL1141109, “Synthesis of an estrogen receptor beta-selective radioligand: 5-[18F]fluoro-(2R,3S)-2,3-bis(4-hydroxyphenyl)pentanenitrile and comparison of in vivo distribution with 16alpha-[18F]fluoro-17beta-estradiol” (J Med Chem, 2005).

Series [1] can be described thus: Biodistribution of [18F]-FES in beta estrogen receptor knock out mouse heart after 30 min; (n=3). Type of series: ADME, organism-based. The settings on record: in vivo, 0.5 h. In short, it runs like this: (§1)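 Female βERKO mice in estrus were used because repeated swabbing had induced pseudopregnancy. They were fed estrogen-free chow. Each received 13 µCi [18F]FES in 100 µL 10% ethanol/saline and was sacrificed at 30 min, 1 h or 2 h (n = 3 each). Tissue uptake is given as %ID/g ± SD.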

Series [2] in a line: Biodistribution of [18F]FES in beta estrogen receptor knock out mouse brain after 1 h; (n=3). Type of series: ADME, organism-based. The settings on record: in vivo.
Series [3] is described as follows: Biodistribution of [18F]-FES in beta estrogen receptor knock out mouse brain after 30 min; (n=3). It counts as ADME, organism-based. The settings on record: in vivo, 0.5 h. Put shortly:
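βERKO mice rested 48 h after shipping, fed estrogen-free chow and staged by vaginal smears. Repeated swabbing caused pseudopregnancy in some, so this group was studied in estrus. Mice given [18F]FES were sacrificed at 30 min (n = 3). Uptake is reported as %ID/g ± SD.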

Series [4] in a line: Biodistribution of [18F]FES in alpha estrogen receptor knock out mouse kidney after 30 min; (n=3). It counts as ADME, organism-based. The conditions noted are these: in vivo, 0.5 h. Put shortly: (§2)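 Female αERKO mice were rested 48 h after shipping and fed estrogen-free chow. They were staged by daily vaginal smears and studied in diestrus. Each received 13 µCi [18F]FES in 100 µL 10% ethanol/saline and was sacrificed at 30 min, 1 h or 2 h (n = 3 per time). Tissue uptake is given as %ID/g ± SD.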

Series [5] in a line: Biodistribution of [18F]-FES in beta estrogen receptor knock out mouse lung after 2 h; (n=3). Type of series: ADME, organism-based. The settings on record: in vivo. Put shortly:
as §1

The nature of series [6]: Biodistribution of [18F]FES in beta estrogen receptor knock out mouse heart after 2 h; (n=3). Type of series: ADME, organism-based. The settings on record: in vivo.
The nature of series [7]: Biodistribution of [18F]FES in beta estrogen receptor knock out mouse lung after 30 min(n=2); mice in nonestrus stage. The settings on record: in vivo, 0.5 h. Type of series: ADME, organism-based.
The nature of series [8]: Biodistribution of [18F]FES in alpha estrogen receptor knock out mouse spleen after 1 h; (n=3). The settings on record: in vivo. It counts as ADME, organism-based.
A short description of series [9]: Biodistribution of [18F]FES in alpha estrogen receptor knock out mouse heart after 30 min; (n=3). Type of series: ADME, organism-based. The conditions noted are these: in vivo, 0.5 h. In short, it runs like this: as §2
The nature of series [10]: Biodistribution of [18F]FES in beta estrogen receptor knock out mouse bone after 30 min; (n=3). The conditions noted are these: in vivo, 0.5 h. Type of series: ADME, organism-based, Bone element.
A short description of series [11]: Biodistribution of [18F]FES in beta estrogen receptor knock out mouse blood after 2 h; (n=3). Type of series: ADME, organism-based. The conditions noted are these: in vivo.
Series [12] in a line: Biodistribution of [18F]FES in alpha estrogen receptor knock out mouse heart after 1 h; (n=3). It counts as ADME, organism-based. The settings on record: in vivo. Put shortly:
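Female αERKO mice rested 48 h after shipping and fed estrogen-free chow. Estrous stage was checked by daily vaginal smears, and mice were used in diestrus. Each received 13 µCi [18F]FES in 100 µL 10% ethanol/saline. Animals were sacrificed at 30 min, 1 h or 2 h (n = 3 each). Tissue uptake is reported as %ID/g ± SD.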

Series [13] is described as follows: Biodistribution of [18F]FES in beta estrogen receptor knock out mouse heart after 1 h; (n=3). Type of series: ADME, organism-based. The conditions noted are these: in vivo.
A short description of series [14]: Biodistribution of [18F]FES in alpha estrogen receptor knock out mouse fat after 30 min; (n=3). The settings on record: in vivo, 0.5 h. It counts as ADME, organism-based, Adipose tissue. Put shortly: as §2
Series [15] can be described thus: Biodistribution of [18F]FES in beta estrogen receptor knock out mouse fat after 1 h; (n=3). The conditions noted are these: in vivo. Type of series: ADME, organism-based, Adipose tissue.
A short description of series [16]: Biodistribution of [18F]FES in beta estrogen receptor knock out mouse spleen after 30 min(n=2); mice in nonestrus stage. It counts as ADME, organism-based. The settings on record: in vivo, 0.5 h.
A short description of series [17]: Biodistribution of [18F]FEDPN in beta estrogen receptor knock out mouse heart after 2 h; (n=3). It counts as ADME, organism-based. The settings on record: in vivo. Put shortly: (§3)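 αERKO and βERKO mice, staged by daily vaginal smears and kept on estrogen-free chow, were studied in a nonestrous stage. Each mouse received 11 μCi of tracer in 130 μL of 10% ethanol/saline. Mice were killed at 30 min, 1 h or 2 h (n = 3 each). Organs were removed, blotted, weighed and gamma-counted against an injectate standard. Uptake is given as %ID/g ± SD.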

Series [18] in a line: Biodistribution of [18F]FEDPN in rat liver after 1 h block when given in tail vein; (n=5). It counts as ADME, organism-based. The settings on record: in vivo, iv. Put shortly:
(§4)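 Immature female Sprague–Dawley rats (<25 days old) under isoflurane/O2 got 20 µCi tracer in 150 µL 20% ethanol/saline by tail vein. […] Rats were killed at 30 min, 1 h or 2 h. Organs were blotted, weighed and gamma-counted against an injectate standard. Data are %ID/g ± SD, five rats per point.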

Series [19] is described as follows: Biodistribution of [18F]-FEDPN in rat bone after 2 h when given in tail vein; (n=5). The settings on record: in vivo, iv. It counts as ADME, organism-based, Bone element. In short, it runs like this: (§5)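 Immature female Sprague–Dawley rats (<25 days old) anesthetized with isoflurane/O2. Given 20 µCi tracer by tail vein in 150 µL of 20% ethanol/saline. […] Killed at 30 min, 1 h or 2 h. Blood and organs blotted, weighed and gamma-counted against a standard dilution of the injectate. Reported as %ID/g ± SD, n=5.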

Series [20] in a line: Biodistribution of [18F]FEDPN in alpha estrogen receptor knock out mouse kidney after 30 min; (n=3). Type of series: ADME, organism-based. The settings on record: in vivo, 0.5 h. Put shortly: (§6)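 ERKO female mice (αERKO or βERKO), rested 48 h after shipping, placed on estrogen-free chow, and staged by daily vaginal smears. Injected in a nonestrous stage with 11 µCi [18F]FEDPN in 130 µL of 10% ethanol/saline. Killed at 30 min, 1 h or 2 h. Organs counted and reported as %ID/g ± SD, three animals per point.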

Series [21] is described as follows: Biodistribution of [18F]FEDPN in beta estrogen receptor knock out mouse brain after 1 h; (n=3). It counts as ADME, organism-based. The settings on record: in vivo. In short, it runs like this: as §3
Series [22] is described as follows: Biodistribution of [18F]-FEDPN in alpha estrogen receptor knock out mouse blood after 30 min; (n=3). Type of series: ADME, organism-based. The settings on record: in vivo, 0.5 h. Put shortly:
as §6

A short description of series [23]: Biodistribution of [18F]FEDPN in alpha estrogen receptor knock out mouse uterus after 2 h; (n=3). It counts as ADME, organism-based. The conditions noted are these: in vivo. Put shortly: as §3
Series [24] can be described thus: Biodistribution of [18F]-FEDPN in rat heart after 1 hr when given in tail vein; (n=5). Type of series: ADME, organism-based. The conditions noted are these: in vivo, iv. Put shortly: as §5
A short description of series [25]: Biodistribution of [18F]FEDPN in rat heart after 30 min when given in tail vein; (n=5). Type of series: ADME, organism-based. The settings on record: in vivo, iv, 0.5 h. In short, it runs like this: as §4
The nature of series [26]: Biodistribution of [18F]FEDPN in rat spleen after 30 min when given in tail vein; (n=5). Type of series: ADME, organism-based. The conditions noted are these: in vivo, iv, 0.5 h. Put shortly:
as §4

A short description of series [27]: Biodistribution of [18F]FEDPN in rat bone after 1 h block when given in tail vein; (n=5). It counts as ADME, organism-based, Bone element. The settings on record: in vivo, iv. In short, it runs like this: as §4
The nature of series [28]: Biodistribution of [18F]FEDPN in rat muscle after 30 min when given in tail vein; (n=5). The settings on record: in vivo, iv, 0.5 h. It counts as ADME, organism-based, Muscle tissue. Put shortly:
as §4

Series [29] deals with T1, Estrogen receptor (Mus musculus) (UniProt O08537+P19785). Nature of the series: Ratio of [18F]FEDPN uptake in ovaries of ERbeta KO-mouse (diestrus) and ERalpha KO-mouse (nonestrus) after 30 min.
The nature of series [30]: Biodistribution of [18F]FEDPN in alpha estrogen receptor knock out mouse heart after 30 min; (n=3). The settings on record: in vivo, 0.5 h. It counts as ADME, organism-based. In short, it runs like this: as §6
Series [31] addresses T1, Estrogen receptor (Mus musculus). Nature of the series: Ratio of [18F]FEDPN uptake in ovaries of ERbeta KO-mouse and ERalpha KO-mouse (nonestrus) after 2 hr.
A short description of series [32]: Biodistribution of [18F]-FEDPN in rat spleen after 1 hr block when given in tail vein; (n=5). The conditions noted are these: in vivo, iv. Type of series: ADME, organism-based. Put shortly:
as §5

T1 sequence (O08537 whole entry, looked up): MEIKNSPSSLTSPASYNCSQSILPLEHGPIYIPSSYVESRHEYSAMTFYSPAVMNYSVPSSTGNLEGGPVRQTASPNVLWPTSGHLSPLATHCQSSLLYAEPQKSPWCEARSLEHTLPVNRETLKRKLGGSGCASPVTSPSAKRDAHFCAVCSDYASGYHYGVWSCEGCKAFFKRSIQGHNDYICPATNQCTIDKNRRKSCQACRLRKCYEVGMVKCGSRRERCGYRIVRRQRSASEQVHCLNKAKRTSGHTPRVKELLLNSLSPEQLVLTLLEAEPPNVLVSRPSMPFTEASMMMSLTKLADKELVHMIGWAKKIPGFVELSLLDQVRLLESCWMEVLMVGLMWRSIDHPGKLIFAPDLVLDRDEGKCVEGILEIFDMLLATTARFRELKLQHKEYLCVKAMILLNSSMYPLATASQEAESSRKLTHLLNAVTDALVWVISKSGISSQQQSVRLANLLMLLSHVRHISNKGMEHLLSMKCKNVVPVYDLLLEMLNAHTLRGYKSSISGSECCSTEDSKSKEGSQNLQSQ
T1 sequence (P19785 whole entry, looked up): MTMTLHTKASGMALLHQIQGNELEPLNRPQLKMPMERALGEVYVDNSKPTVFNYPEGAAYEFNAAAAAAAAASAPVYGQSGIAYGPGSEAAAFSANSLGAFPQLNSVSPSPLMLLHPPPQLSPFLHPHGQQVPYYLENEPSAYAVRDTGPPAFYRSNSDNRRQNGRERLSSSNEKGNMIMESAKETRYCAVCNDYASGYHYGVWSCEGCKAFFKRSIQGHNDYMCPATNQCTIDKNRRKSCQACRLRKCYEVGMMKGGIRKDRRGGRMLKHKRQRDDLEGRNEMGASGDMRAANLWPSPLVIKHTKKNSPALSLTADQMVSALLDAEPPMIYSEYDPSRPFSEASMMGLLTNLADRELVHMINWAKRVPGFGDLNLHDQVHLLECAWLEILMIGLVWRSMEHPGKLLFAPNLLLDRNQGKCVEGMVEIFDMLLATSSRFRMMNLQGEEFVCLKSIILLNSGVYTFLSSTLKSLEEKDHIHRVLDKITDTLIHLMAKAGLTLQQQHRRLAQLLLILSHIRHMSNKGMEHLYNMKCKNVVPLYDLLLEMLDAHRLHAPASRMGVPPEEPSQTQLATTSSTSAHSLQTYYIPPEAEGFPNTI

Turning to `C[C@]12CC[C@@H]3c4ccc(O)cc4CC[C@H]3[C@@H]1C[C@@H](F)[C@@H]2O` [FLUOROESTRADIOL], the Biodistribution worked out at 1.04 %ID/g in series [1]; 0.35 %ID/g in series [2]; 0.71 %ID/g in [3]; 2.46 %ID/g in series [4]; 0.54 %ID/g in series [5]; 0.2 %ID/g in [6]. The Biodistribution in series [7] is listed as 3.57 %ID/g; in series [8], 0.19 %ID/g; in [9], 0.62 %ID/g; in series [10] it was 1.28 %ID/g; in series [11], 0.16 %ID/g; in series [12] it was 0.15 %ID/g. Moreover, the Biodistribution was found to be 0.46 %ID/g in [13], 1.51 %ID/g in series [14], 1.07 %ID/g in [15] and 1.29 %ID/g in series [16].
In the case of `N#C[C@H](c1ccc(O)cc1)[C@@H](CCF)c1ccc(O)cc1`, the Biodistribution in series [17] was 0.21 %ID/g; in series [18] it was 0.76 %ID/g; in series [19], 1.88 %ID/g; in [20], 7.22 %ID/g; in series [21] it was 0.47 %ID/g; in series [22], 0.73 %ID/g. Besides, the Biodistribution in series [23] is 0.24 %ID/g; in [24] it was 0.29 %ID/g; in series [25], 0.49 %ID/g; in [26] it was 0.31 %ID/g; in series [27], 1.82 %ID/g; in [28], 0.57 %ID/g. In addition, the Biodistribution in series [30] came out at 1.57 %ID/g; in series [32], 0.1 %ID/g. Besides, the Ratio in [29] stood at 1.32; in [31], 0.61.
